Laboratory results as given in ChEMBL document CHEMBL1137710, “Synthesis and in vitro antitumor activity of new quinoxaline derivatives” (2009).

How the values were obtained:
Type in all cases: functional
[1] = test system: MCF7; assay: Anticancer activity against human MCF7 cells assessed as cell growth at 100 uM after 48 hrs by sulforhodamine B assay; settings: MCF7, 48 h, read-out: Activity
[2] = test system: SF-268; assay: Anticancer activity against human SF268 cells assessed as cell growth at 100 uM after 48 hrs by sulforhodamine B assay; settings: SF-268, 48 h, read-out: Activity
[3] = test system: K562; assay: Growth inhibition of human K562 cells after 48 hrs by sulforhodamine B assay; settings: K562, 48 h
Method in brief: (§1)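 NCI 60-human-tumor-cell-line panel, with compounds tested over a 5-log dose range. Values are taken from dose-response curves as log10 molar concentrations: GI50 is 50% net growth inhibition, TGI is total growth inhibition, and LC50 is 50% net cell death.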

[4] = Growth inhibition of human […] cells after 48 hrs by sulforhodamine B assay; method in brief: as §1
[5] = test system: NCI-H23; assay: Growth inhibition of human NCI-H23 cells after 48 hrs by sulforhodamine B assay; settings: NCI-H23, 48 h; method in brief: as §1
[6] = test system: NCI-H322M; assay: Growth inhibition of human NCI-H322M cells after 48 hrs by sulforhodamine B assay; method in brief: as §1
[7] = test system: NCI-H522; assay: Growth inhibition of human NCI-H522 cells after 48 hrs by sulforhodamine B assay; settings: NCI-H522, 48 h; method in brief: as §1
[8] = test system: COLO 205; assay: Growth inhibition of human COLO205 cells after 48 hrs by sulforhodamine B assay; settings: COLO 205, 48 h; method in brief: as §1
[9] = test system: HCT-116; assay: Growth inhibition of human HCT116 cells after 48 hrs by sulforhodamine B assay; settings: HCT-116, 48 h; method in brief: as §1
[10] = test system: SW-620; assay: Growth inhibition of human SW620 cells after 48 hrs by sulforhodamine B assay; settings: SW-620, 48 h
Method in brief: (§2)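 Run in the NCI 60-human-tumour-cell-line panel, tested over a 5-log dose range. Dose–response curves gave three values per cell line, each as a log10 molar concentration: GI50 (50% inhibition of net cell growth), TGI (total inhibition of net growth) and LC50 (50% net cell death). The mean graph midpoint is the arithmetic mean over all lines, with insensitive lines entered at the highest concentration tested.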

[11] = test system: SF-268; assay: Growth inhibition of human SF268 cells after 48 hrs by sulforhodamine B assay; settings: SF-268, 48 h; method in brief: as §1
[12] = test system: SF-295; assay: Growth inhibition of human SF295 cells after 48 hrs by sulforhodamine B assay; settings: SF-295, 48 h; method in brief: as §1
[13] = test system: SNB-19; assay: Growth inhibition of human SNB19 cells after 48 hrs by sulforhodamine B assay; settings: SNB-19, 48 h; method in brief: as §2
[14] = test system: U-251; assay: Growth inhibition of human U251 cells after 48 hrs by sulforhodamine B assay; settings: U-251, 48 h; method in brief: as §2
[15] = test system: LOX IMVI; assay: Growth inhibition of human LOXIMVI cells after 48 hrs by sulforhodamine B assay; method in brief: as §1
[16] = test system: M14; assay: Growth inhibition of human M14 cells after 48 hrs by sulforhodamine B assay; settings: M14, 48 h; method in brief: as §1
[17] = test system: SK-MEL-2; assay: Growth inhibition of human SK-MEL-2 cells after 48 hrs by sulforhodamine B assay; settings: SK-MEL-2, 48 h; method in brief: as §1
[18] = test system: SK-MEL-28; assay: Growth inhibition of human SK-MEL-28 cells after 48 hrs by sulforhodamine B assay; settings: SK-MEL-28, 48 h; method in brief: as §1
[19] = test system: SK-MEL-5; assay: Growth inhibition of human SK-MEL-5 cells after 48 hrs by sulforhodamine B assay; settings: SK-MEL-5, 48 h; method in brief: as §1
[20] = test system: UACC-62; assay: Growth inhibition of human UACC62 cells after 48 hrs by sulforhodamine B assay; settings: UACC-62, 48 h; method in brief: as §2
[21] = test system: OVCAR-3; assay: Growth inhibition of human OVCAR-3 cells after 48 hrs by sulforhodamine B assay; settings: OVCAR-3, 48 h; method in brief: as §1
[22] = test system: OVCAR-4; assay: Growth inhibition of human OVCAR4 cells after 48 hrs by sulforhodamine B assay; settings: OVCAR-4, 48 h; method in brief: as §1
[23] = test system: OVCAR-5; assay: Growth inhibition of human OVCAR5 cells after 48 hrs by sulforhodamine B assay; settings: OVCAR-5, 48 h; method in brief: as §1
[24] = test system: 786-0; assay: Growth inhibition of human 786-0 cells after 48 hrs by sulforhodamine B assay; settings: 786-0, 48 h; method in brief: as §1
[25] = test system: CAKI-1; assay: Growth inhibition of human Caki1 cells after 48 hrs by sulforhodamine B assay; settings: CAKI-1, 48 h; method in brief: as §1
[26] = test system: RXF 393; assay: Growth inhibition of human RXF393 cells after 48 hrs by sulforhodamine B assay; settings: RXF 393, 48 h; method in brief: as §1
[27] = test system: NCI/ADR-RES; assay: Growth inhibition of human NCI/ADR-RES cells after 48 hrs by sulforhodamine B assay; method in brief: as §1
[28] = test system: MDA-MB-231; assay: Growth inhibition of human MDA-MB-231 cells after 48 hrs by sulforhodamine B assay; settings: MDA-MB-231, 48 h; method in brief: as §1
[29] = Growth inhibition of human Hs 578T cells after 48 hrs by sulforhodamine B assay; method in brief: as §1
[30] = test system: MDA-MB-435; assay: Growth inhibition of human MDA-MB-435 cells after 48 hrs by sulforhodamine B assay; settings: MDA-MB-435, 48 h; method in brief: as §1
[31] = read-out: pLC50 (the source's name) (converted)

With `Nc1cc(N)c2nc(-c3ccccc3)c(Oc3ccc(F)cc3)nc2c1` the growth at 100 µM [1] was 2%, the growth at 100 µM [2] was 6% and the GI50 [3] was 11 µM. It also gave an LC50 [3] greater than 100 µM, a TGI ([3]; read-out: pTGI (converted)) greater than 100 µM and a GI50 [4] of 12.3 µM. The LC50 [4] was greater than 100 µM, the TGI ([4]; read-out: pTGI (converted)) was 46.8 µM and the GI50 [5] was 20.9 µM. It also gave an LC50 (50% net cell kill concentration) [5] of 77.6 µM, a TGI ([5]; read-out: pTGI (converted)) of 39.8 µM and a GI50 [6] of 17 µM. For the same molecule, the LC50 [6] was 81.3 µM, the TGI ([6]; read-out: pTGI (converted)) was 37.2 µM and the GI50 [7] was 64.6 µM. The LC50 [7] was greater than 100 µM, the TGI ([7]; read-out: pTGI (converted)) was greater than 100 µM and the GI50 [8] was 20 µM. The LC50 (50% net cell kill) [8] was 66.1 µM, the TGI ([8]; read-out: pTGI (converted)) was 36.3 µM and the GI50 [9] was 14.8 µM. It also gave an LC50 (concentration causing 50% net cell death) [9] greater than 100 µM, a TGI ([9]; read-out: pTGI (converted)) of 81.3 µM and a GI50 [10] of 19.5 µM. It also gave a CC50 [10, 31] greater than 100 µM, a TGI ([10]; read-out: pTGI (converted)) of 50.1 µM and a GI50 [11] of 13.8 µM. For the same molecule, the LC50 [11] was greater than 100 µM, the TGI ([11]; read-out: pTGI (converted)) was 47.9 µM and the GI50 [12] was 20.4 µM. The LC50 (50% net cell kill) [12] was 72.4 µM, the TGI ([12]; read-out: pTGI (converted)) was 38.9 µM and the GI50 [13] was 17.4 µM. The LC50 [13] was 66.1 µM, the TGI ([13]; read-out: pTGI (converted)) was 33.9 µM and the GI50 [14] was 23.4 µM. It also gave an LC50 (50% net cell kill) [14] greater than 100 µM, a TGI ([14]; read-out: pTGI (converted)) of 79.4 µM and a GI50 [15] of 43.7 µM. The LC50 [15] was greater than 100 µM, the TGI ([15]; read-out: pTGI (converted)) was greater than 100 µM and the GI50 [16] was 17 µM. It also gave a CC50 [16, 31] greater than 100 µM, a TGI ([16]; read-out: pTGI (converted)) of 44.7 µM and a GI50 [17] of 42.7 µM. The CC50 [17, 31] was greater than 100 µM, the TGI ([17]; read-out: pTGI (converted)) was greater than 100 µM and the GI50 [18] was 19.5 µM. The CC50 [18, 31] was greater than 100 µM, the TGI ([18]; read-out: pTGI (converted)) was 46.8 µM and the GI50 [19] was 12.3 µM. The CC50 [19, 31] was 83.2 µM, the TGI ([19]; read-out: pTGI (converted)) was 31.6 µM and the GI50 [20] was 15.8 µM. It also gave a CC50 [20, 31] of 69.2 µM, a TGI ([20]; read-out: pTGI (converted)) of 33.1 µM and a GI50 [21] of 15.5 µM. It also gave a CC50 [21, 31] greater than 100 µM, a TGI ([21]; read-out: pTGI (converted)) of 41.7 µM and a GI50 [22] of 8.32 µM. The CC50 [22, 31] was greater than 100 µM, the TGI ([22]; read-out: pTGI (converted)) was 35.5 µM and the GI50 [23] was 20.4 µM. The CC50 [23, 31] was greater than 100 µM, the TGI ([23]; read-out: pTGI (converted)) was 47.9 µM and the GI50 [24] was 15.5 µM. The CC50 [24, 31] was 75.9 µM, the TGI ([24]; read-out: pTGI (converted)) was 34.7 µM and the GI50 [25] was 11.2 µM. The CC50 [25, 31] was 53.7 µM, the TGI ([25]; read-out: pTGI (converted)) was 24.5 µM and the GI50 [26] was 19.1 µM. For the same molecule, the CC50 [26, 31] was greater than 100 µM, the TGI ([26]; read-out: pTGI (converted)) was greater than 100 µM and the GI50 [27] was 18.2 µM. The CC50 [27, 31] was 70.8 µM, the TGI ([27]; read-out: pTGI (converted)) was 36.3 µM and the GI50 [28] was 3.89 µM. For the same molecule, the CC50 [28, 31] was greater than 100 µM, the TGI ([28]; read-out: pTGI (converted)) was 28.8 µM and the GI50 [29] was 20 µM. The CC50 [29, 31] was greater than 100 µM, the TGI ([29]; read-out: pTGI (converted)) was 53.7 µM and the GI50 [30] was 15.8 µM. The CC50 [30, 31] was 67.6 µM and the TGI ([30]; read-out: pTGI (converted)) was 32.4 µM.
